# Compound activity from PubChem BioAssay.
# NPY Y2 blocker – blocks the human neuropeptide Y Y2 receptor | P49146 | 140,000 compounds, 0.99% hits | inhibition, % at 2.7 µM | NPY-Y2 expressing cells, antagonist mode; in the data active = inhibition above about 17%;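 note: 0% = vehicle with agonist challenge and 100% = reference antagonist with challenge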
# Target sequence (P49146 whole entry, looked up): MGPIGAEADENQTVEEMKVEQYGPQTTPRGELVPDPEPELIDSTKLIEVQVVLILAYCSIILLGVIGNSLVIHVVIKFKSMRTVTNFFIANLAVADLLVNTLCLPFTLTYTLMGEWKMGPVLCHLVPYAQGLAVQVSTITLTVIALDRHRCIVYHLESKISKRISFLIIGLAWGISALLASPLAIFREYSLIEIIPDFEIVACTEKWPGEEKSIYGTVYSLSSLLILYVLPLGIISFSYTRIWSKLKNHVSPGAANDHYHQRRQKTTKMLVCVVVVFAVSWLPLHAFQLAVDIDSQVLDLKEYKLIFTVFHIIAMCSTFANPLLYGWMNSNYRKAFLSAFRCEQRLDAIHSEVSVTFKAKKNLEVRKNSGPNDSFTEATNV
# NPY-Y1 PAM-ag – potentiates or activates human NPY-Y1 receptor; NPY-Y1 expressing cells, potentiator/agonist activation; activation, % at 3.6 µM; 220,000 compounds, 0.37% hits; AID 1304; in the data active = activation above about 33%, passing the limit was not always enough;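 note: cells stimulated with NPY at EC10 then isoproterenol at EC100; 0% = low agonist plus stimulus and 100% = saturating agonist plus stimulus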
# PGE2 EP2 inh – EP2 receptor (human) inhibition; 260,000 compounds, 0.52% hits; P43116; inhibition, % at 25 µM; C6 glioma cells expressing human EP2, cAMP TR-FRET; cells stimulated with saturating PGE2; AID 1422;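 active = percent inhibition above 40 after rounding to a whole number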;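 note: rat C6 glioma host cells with rolipram phosphodiesterase inhibitor present; the protocol text gives 20 µM as final concentration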
# NPY Y1 blocker – antagonists of human neuropeptide Y receptor Y1; P25929; HEK293-CNG Y1 cells, membrane potential fluorescence; NPY at EC95, then isoproterenol; inhibition, % at 3.6 µM; 200,000 compounds, 1% hits; AID 1040;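 active = inhibition above the campaign mean inhibition of all tested compounds plus 3 SD, cut at about 20% in these data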;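 note: 0% = DMSO wells given NPY plus isoproterenol and 100% = isoproterenol alone without NPY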
#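 Material: HEK293 cells with Y1 receptor plus CNG channel; times: compound incubation 1 h at room temperature, readout 45 min post-stimulation; signal: fluorescence, membrane potential probe; read-out basis: fluorescence ratio normalized to % inhibition between controls; benchmarks: full-block control isoproterenol-only wells, zero-block control NPY plus isoproterenol wells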
# EP2 mod – modulators of human EP2 prostaglandin E2 receptor | induction, % at 25 µM | EP2-expressing cells, cAMP HTRF FRET, PGE2 co-stimulation | 260,000 compounds, 0.83% hits | P43116;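 active = compounds whose cAMP rise, as percent of the full-agonist control response, exceeds 60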;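 note: rat C6 glioma line stably carrying human EP2 under a CMV promoter; the protocol text gives 20 µM as final concentration; 100% = response of wells given 1 µM PGE2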
# NPY-Y2 PAM-ag – human NPY-Y2 potentiation or agonism, primary screen; cells expressing NPY-Y2, potentiator/agonist read-out; P49146; 220,000 compounds, 0.45% hits; activation, % at 3.6 µM; in the data active = activation above about 27%;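 note: cells stimulated with NPY near EC25 plus isoproterenol at EC100; 0% = vehicle plus submaximal agonist and 100% = vehicle plus saturating agonist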
# NPY-Y1 antag ct – human NPY-Y1 antagonism in NPY-Y2 counter-screen; cell-based NPY-Y1 antagonism counterscreen; shares compounds with NPY Y2 blocker; inhibition, % at 3.6 µM; 710 compounds, 19% hits; in the data active = inhibition above about 20%;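 note: cells challenged with NPY then isoproterenol with cAMP sensed through a CNG channel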
# NPY-Y2 ant conf – human NPY-Y2 antagonism, confirmation; shares compounds with NPY Y2 blocker; HEK293 NPY-Y2 CNG channel, membrane potential fluorescence; inhibition, % at 2.8 µM; 710 compounds, 32% hits;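 active = mean inhibition of triplicate wells above the hit cutoff set in the primary screen, cut at about 17% in these data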;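 note: 0% = DMSO with NPY challenge and 100% = BIIE0246 high control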
# The depositor's hits bear a star; . = no result shown. In the library only some 2.8% were active in any assay of this set; here they are far more common.
SMILES,NPY Y2 blocker,NPY-Y1 PAM-ag,PGE2 EP2 inh,NPY Y1 blocker,EP2 mod,NPY-Y2 PAM-ag,NPY-Y1 antag ct,NPY-Y2 ant conf
O=C(O)CCNS(=O)(=O)c1ccc2c(c1)Cc1ccccc1-2,27.4*,-18.6,9.3,4.5,-19.8,-29.9,8.0,10.4
Cc1ccccc1C(=O)Oc1ccc(Br)cc1C(=S)N1CCCC1,17.4*,-22.6,4.6,7.5,40.3,-7.1,14.1,9.5
N#Cc1c(NC(=O)CCn2cnc3ccccc3c2=O)oc(-c2ccccc2)c1-c1ccccc1,20.1*,-17.0,12.5,19.8,13.4,5.8,23.2*,10.9
CCn1ncc(C(=O)N2CCC[C@@H](Cn3cc(C(=O)N4CCOCC4)nn3)C2)c1C,.,.,.,.,7.3,.,.,.
Cc1nc(-c2ccccc2)sc1C(N)=O,0.9,-16.8,15.7,5.1,-3.4,-10.2,.,.
CC(C)Cn1c(N)c(C(=O)NCC2CCCO2)c2nc3ccccc3nc21 (configuration not stated),19.6*,-16.2,9.7,12.7,28.4,4.5,15.8,7.5
CCCc1nc(SCC(=O)Nc2nc3c(s2)CCCC3)c2ccccc2n1,8.2,-10.4,.,13.9,59.0,-5.7,.,.
N=c1n(Cc2ccccc2)c2ccccc2n1Cc1ccccc1,23.1*,-1.3,15.6,16.6,-32.9,29.8,13.4,12.8
Nc1ccc(Nc2nc(-c3ccc(O)c(O)c3)cs2)cc1,.,.,18.8,.,-135.8,.,.,.
CCOC(=O)C1=C(C)NC(=O)NC1c1cc(Br)c(O)c(OC)c1 (configuration not stated),0.6,10.4,15.8,-2.7,5.0,-6.1,.,.
O=C(CSc1cccc2cccc(Cl)c12)OCC(=O)N1CCN(C(=O)c2ccco2)CC1,18.8*,-17.5,.,12.3,45.9,-22.0,14.6,12.4
COc1ccccc1C(c1nnnn1CCc1ccccc1)N1CCCCCC1 (configuration not stated),26.4*,6.8,10.6,14.6,33.2,1.4,6.0,4.0
CC(=O)c1ccc(NC(=O)CSc2nnc3c(C)cc4c(C)cc(C)cc4n23)cc1,.,.,8.1,.,-14.5,.,.,.
O=C(CCc1ccc(S(=O)(=O)NCc2ccccc2)cc1)NCc1ccc2c(c1)OCO2,13.2,13.2,5.1,-1.7,-16.8,-0.6,.,.
c1ccc(CCCNCC2COc3ccccc3O2)cc1 (configuration not stated),.,-6.7,4.1,18.0,6.8,-5.2,.,.
C=CCn1c(N2CCC(C(=O)NCCO)CC2)nc2ccccc21,.,.,.,.,-14.3,.,.,.
Cc1ccc(CSc2nnc(-c3cccc(S(=O)(=O)N4CCOCC4)c3)n2CC(C)C)cc1,17.9*,-23.5,5.8,7.2,-37.5,3.5,10.0,6.5
CCC(c1nnnn1Cc1ccc2c(c1)OCO2)N1CCN(c2ccccc2)CC1 (configuration not stated),17.5*,-24.0,9.1,19.9,0.2,-40.6,13.1,7.9
O=C(NCc1ccc2c(c1)OCO2)c1cc(-c2ccccc2Cl)on1,22.4*,-13.9,12.9,11.9,-156.1,-55.1,17.7,12.8
COc1ccc(C2(CNC(=O)c3cccc([N+](=O)[O-])c3)CCOCC2)cc1,17.5*,-26.1,3.0,-3.7,-1.0,-3.0,-1.1,2.6
CC(C)COC(=O)c1cccc2c1-c1ccccc1/C2=N\O,22.0*,-42.4,.,13.2,63.0*,-7.6,17.2,39.0*
Cc1ccc2cc(C(c3nnnn3C3CCCCC3)N3CCc4ccccc43)c(=O)[nH]c2c1C (configuration not stated),.,.,7.7,.,25.8,.,.,.
CN1CCN(c2ccccc2NC(=O)c2ccc(-c3ccc(Cl)cc3Cl)o2)CC1,17.2*,-66.2,6.3,8.3,34.5,-9.4,11.7,24.7*
CCN(CC)S(=O)(=O)c1cccc(-c2n[nH]c(=S)n2/N=C/c2ccc(Br)cc2)c1,19.1*,-23.9,12.9,8.3,-28.7,-0.5,8.7,8.1
Cc1cc(C)cc(OCC(=O)Nc2ccc3c4c(cccc24)CC3)c1,4.3,-25.2,8.1,4.7,22.1,-6.6,.,.
SMILES,NPY Y2 blocker,NPY-Y1 PAM-ag,PGE2 EP2 inh,NPY Y1 blocker,EP2 mod,NPY-Y2 PAM-ag,NPY-Y1 antag ct,NPY-Y2 ant conf
CC(C)c1ccccc1OCC(=O)Nc1nncs1,.,.,8.6,.,-17.3,.,.,.
c1ccc(COc2ccc(OCCCCN3CCCCC3)cc2)cc1,26.6*,-21.3,18.9,13.6,-8.5,-18.8,10.4,38.5*
Cc1ccc(SCc2nc3ccccc3n2CC(=O)Nc2c(C)cccc2C)cc1,19.0*,4.6,2.1,12.2,33.2,-8.3,3.6,4.8
COc1ccccc1Oc1cc(C#N)c(C#N)cc1-n1nnc2ccccc21,18.8*,-36.4,.,46.4*,9.8,-18.6,.,.
CCOc1ccc(N(CC(=O)NC2CCCC(C)C2C)S(=O)(=O)c2c(C)noc2C)cc1 (configuration not stated),19.7*,-7.3,16.4,7.3,16.0,14.0,3.7,5.7
C=CCn1c(SCC(=C)C)nc2c1c(=O)[nH]c(=O)n2C,.,.,6.8,.,18.6,.,.,.
CCC(c1nnnn1Cc1ccc2c(c1)OCO2)N1CCN(CC)CC1 (configuration not stated),.,-8.8,4.0,-2.6,23.1,0.1,.,.
C=C(C)CSc1nc2c(c(=O)[nH]c(=O)n2C)n1CCC(C)C,22.1*,-8.0,11.2,1.9,34.6,10.5,1.9,-0.1
CCCOC(=O)COC(=O)c1ccccc1NC(=O)c1ccccc1,23.2*,-70.5,3.7,15.3,0.8,-11.5,16.1,8.8
Cc1[nH]c2c(C)cccc2c1CCNC(=O)c1ccc2c(c1[N+](=O)[O-])C(=O)c1ccccc1C2=O,-5.5,68.3*,0.5,-21.8,-49.2,58.7*,.,.
Nc1nonc1-c1nc2ccccc2n1Cc1ccc(Cl)cc1,27.8*,6.5,7.4,13.7,36.5,11.3,28.4*,26.6*
O=C(COC(=O)/C=C/c1ccc(F)cc1)Nc1ccccc1-c1ccccc1,17.8*,-18.6,3.9,2.8,-29.7,-2.7,12.2,14.0
CCC(C)(C(=O)NC1CCCC1)N(Cc1ccco1)C(=O)c1ccccn1 (configuration not stated),22.8*,-14.3,3.3,17.8,32.7,-13.1,13.9,8.1
COc1ccc(Cc2c(Cl)ncnc2Cl)cc1,4.5,-5.2,5.1,-5.6,0.8,10.7,.,.
